The record followed here is the EternaBench riboswitch data.

The subject of the series is MS2 coat protein. In words: apparent Kd, MS2 coat protein; higher = weaker binding; RNA-MaP array. The method, boiled down: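 Designs measured on fewer than 10 clusters were excluded from the data. The rest were RNAs transcribed from sequenced DNA templates on an Illumina sequencing chip and incubated at room temperature, with or without input ligand, with fluorescently labeled MS2 coat protein at 1.5 nM to 3 μM for 0.8–1.5 h at the lowest to 10–20 min at the highest concentrations. Apparent Kd is the median of the per-cluster binding-curve fits.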

[1] abbreviates: designed as: OFF switch for flavin mononucleotide, no ligand.
Where [2] appears, read: ligand present: flavin mononucleotide, designed as: OFF switch for flavin mononucleotide.
Setting [3] is: designed as: ON switch for flavin mononucleotide, no ligand.
[4] abbreviates: ligand present: flavin mononucleotide, designed as: ON switch for flavin mononucleotide.
[5] abbreviates: designed as: OFF switch for theophylline, no ligand.
Setting [6] is: ligand present: theophylline, designed as: OFF switch for theophylline.
Setting [7] is: designed as: ON switch for theophylline, no ligand.
The mark [8] stands for this setting: ligand present: theophylline, designed as: ON switch for theophylline.
[9] abbreviates: designed as: ON switch for tryptophan, no ligand.
Setting [10] is: ligand present: tryptophan, designed as: ON switch for tryptophan.

One may read the apparent Kd as the concentration giving half-maximal binding under the conditions of the assay.

On to “CCGCGACCUGAGAAGGGCUGCCAAGGGAGACACAUGAGGAUCACCCAUGUCGGGUGGUCCUGCUAGCAGGAUAUCAUCGCAGGA”, for which the “apparent Kd” value reads like this: under setting [1], 173 nM; under setting [2], 225 nM.

Regarding “CAAGUCGGCAAGGAUAUGAAACGUAUUACAGAUUCAGAAGGUGCUACAUGAGGAUCACCCAUGUGGUCAAUACC”, the “apparent Kd” value stood at 6.76 nM under setting [1] and 13.1 nM under setting [2].

As for “UAGUAAACCGCAGGAUAUCCAACUUGGGCACCAGGAGAAGGGCGAUUAACAUGAGGAUCACCCAUGUAUUCGGAGAGCUUACCU”, the “apparent Kd” value under setting [3] came to 10.4 nM and the “apparent Kd” value under setting [4] is 9.18 nM.

Regarding “ACCUGGCGGCAGAAGGCCCGCGAUUAACGUAAGGGAGGAUAUGCAUUGUGCGGUGGGACAUGAGGAUCACCCAUGUGCAGCCAG”, the “apparent Kd” value amounted to 672 nM under setting [1] and 409 nM under setting [2].

With “UAAAUGUUUUAGAAGGGAUAAUGCGGCAUUGAAUCAGGAUAUAAAGCUAUAAACACAUGAGGAUCACCCAUGUCCCAGGUUAAA”, the “apparent Kd” value by setting is: under setting [3], 477 nM; under setting [4], 143 nM.

On to “GUAGGUUGCCAAGGAUAUGCGGGUACUCUUCCGAAACAUGAGGAUCACCCAUGUACUCUCCUGUAGCAGAAGGUGGCUUGGUGA”, for which the “apparent Kd” value is, setting by setting: under setting [1], 493 nM; under setting [2], 269 nM.

For “ACCGAGGCAAUGGAUACCAGUGCGCCACAAUCGUGCUUCAACAUGAGGAUCACCCAUGUGCACCCUUGGCAGCCAACGGGCUCAU”, the “apparent Kd” value is, setting by setting: under setting [5], 21.9 nM; under setting [6], 19.9 nM.

As for “GACGAGGAACCAAAGGAUAUACACAUAAACACAUGAGGAUCACCCAUGUAUUAGAGGAUAAACAUGUAGAAGGUUGAUACGGCGUG”, the “apparent Kd” value under setting [3] turned out to be 48.7 nM and the “apparent Kd” value under setting [4] was determined as 36.9 nM.

With “AUAGUGCGGCUGAAGGAUAUGGAACCCGCGACAUGAGGAUCACCCAUGUACUUAAGCGACAUUUGCCAGAAGGUCAAGCAUUCCAU”, the “apparent Kd” value by setting is: under setting [3], 13.3 nM; under setting [4], 11.2 nM.

Consider “CAGGGAAGAUGAGGAUAUCAUAGGAGGAUAUGUCGACACAUGAGGAUCACCCAUGUCGCUUACGUUGAGAAGGCAUUGACGUGU”, for which the “apparent Kd” value turned out to be 13.2 nM under setting [1] and 11.3 nM under setting [2].

For the sequence “CGAACAUGAGGAUCACCCAUGUGUUUCCUUGGUAGACGACAUAGAAGGGCCGUAAAUUACAGCGGGCAGGAUAUAUGACUUAAG”, the “apparent Kd” value under setting [1] stood at 164 nM and the “apparent Kd” value under setting [2] is 137 nM.

In the case of “GCCUGACCCAUAGGAUAUCGCGUAGCUGCCGGCUACGACACAUGAGGAUCACCCAUGUAUCAAAUCGAGAAGGAUGAUCUGCAA”, the “apparent Kd” value was determined as 272 nM under setting [3] and 168 nM under setting [4].

As to “GAUGGCCUAGGAUAUACGCGUUGGUUGGCUCGUCACGAUACACAUGAGGAUCACCCAUGUAGAAGGAGGAGAGU”, the “apparent Kd” value under setting [1] is 10.5 nM and the “apparent Kd” value under setting [2] was determined as 11.7 nM.

Turning to “AGCAUCGCAGGAUAUACAUGAGGAUCACCCAUGUAAAAUAACAAACUUGAACCUGCAAGUAGAAGGGCGUAACG”, the “apparent Kd” value was determined as 8.31 nM under setting [1] and 7.87 nM under setting [2].

Take “CAUUACCAUGUUAGGAUAUCCUGCGGAAUUGCCCUGGAGAAGGAACAUGAGGAUCACCCAUGUGCACAAACAAC”: the “apparent Kd” value under setting [1] came to 17.6 nM and the “apparent Kd” value under setting [2] came out at 26.1 nM.

As for “GCAAAAUACAUGAGGAUCACCCAUGUUAAGUGGGCCUGAACAAGAAGGCAGCAAAUUUUAUUUUCUGAGGAUAUUGGCAUAUAU”, the “apparent Kd” value is, setting by setting: under setting [1], 30.2 nM; under setting [2], 36.8 nM.

For the sequence “CAACUAAAGGAGAAGGCUAACAUGAGGAUCACCCAUGUCCGCGUGUCCGCUUAUAAUGCGCGCAUAGAGGAUAUCCCAAGUUUA”, the “apparent Kd” value came out at 21.4 nM under setting [3] and 13.6 nM under setting [4].

“AUCAUAAGAGUAGGAUAUCGACAUGAGGAUCACCCAUGUACCUUGGAUGACCGCUAAUGGUUUAUCGAGAAGGACUUUUCCUCC”: the “apparent Kd” value was 8.2 nM under setting [1] and 10.2 nM under setting [2].

Take “UCCACGGACCAAGGAUAUCCACAGUGAACCAGAGGAGAAGGUGGGAAUUACAUGAGGAUCACCCAUGUACGGGAUCUCCUGUAU”: the “apparent Kd” value is, setting by setting: under setting [3], 47.5 nM; under setting [4], 41.7 nM.

As for “GGCCUUUCGGUAAGGAUAUCCCUCCGCGCAGAUUGGGAGAAGGUACAUGAGGAUCACCCAUGUUUUAUGGCUGC”, the “apparent Kd” value by setting is: under setting [1], 9.4 nM; under setting [2], 10.8 nM.

“GCCUAUAUUGUCAGGAUAUGCAUAAAGGAAAAGAAGCAGAAGGGACAUGAGGAUCACCCAUGUUACAGCCAAUA”: the “apparent Kd” value by setting is: under setting [1], 6.84 nM; under setting [2], 12.6 nM.

For the sequence “ACCAGUAAAUAGCAAUCACAUGAGGAUCACCCAUGUACUGACAAGGAUAUAGUCUAAGAAUAGUGCUAGAAGGUGUUUCCCUAA”, the “apparent Kd” value runs as follows: under setting [3], 168 nM; under setting [4], 101 nM.

As for “AAAGAUUCCUGAACGCCGCAUACCGAUGAUACCAGCCAACGGAAAGGCCCUUGGCAGCAUUAAACAUGAGGAUCACCCAUGUCUA”, the “apparent Kd” value turned out to be 11.8 nM under setting [5] and 13.9 nM under setting [6].

For “AUAACACAUGAGGAUCACCCAUGUAAGGAUACCAGUUUCUGAUUAAACCCUUGGCAGCCUAGAGAUAGUCAUGUAAUAACGGCGA”, the “apparent Kd” value by setting is: under setting [7], 11.9 nM; under setting [8], 19 nM.

With “UCUGUGAUUCAAGGAUAUAAGUCGAGUGCUUGCUUAGAAGGUGACGAACAUGAGGAUCACCCAUGUGCUUUAUUCUUAUGCAUC”, the “apparent Kd” value amounted to 29.2 nM under setting [1] and 25.6 nM under setting [2].

“UAAUACCAUACAGGAUAUACUUAGCCCAAAACAUGAGGAUCACCCAUGUAUUGGAGUCCUCGGCGGUAGAAGGGUACAGAAAGA”: the “apparent Kd” value reads like this: under setting [1], 19.5 nM; under setting [2], 16.4 nM.

As for “GUUUCCUCAGGAUAUUACUGCCGGGACAUGAGGAUCACCCAUGUGGCCUCCGUAAGGCUAUAAGAAGGGAGGCGUC”, the “apparent Kd” value under setting [1] amounted to 111 nM and the “apparent Kd” value under setting [2] came to 157 nM.

With “GAAGACAUGAGGAUCACCCAUGUUACACACCGAGGACCGGUACGGCCGCCACUCGUAGGCCCUCGGCUCACCUGAGAUCCGCAUC”, the “apparent Kd” value under setting [9] was determined as 23.8 nM and the “apparent Kd” value under setting [10] was determined as 22.6 nM.

Consider “AGUGGGUAUGGGCAGGAUAUACGUCGGGCGACAUGAGGAUCACCCAUGUUGGGCGGUGAAGUUGAGUAGAAGGGCCUCCGCCCGAA”, for which the “apparent Kd” value is, setting by setting: under setting [3], 54.6 nM; under setting [4], 12.1 nM.

As to “GUAAGACAUGAGGAUCACCCAUGUGUCGAUACCAGCCCUGCCUCUGGCCCUUGGCAGCGACUCGCACACCUCGCACUGCACAAGU”, the “apparent Kd” value under setting [7] worked out at 54.9 nM and the “apparent Kd” value under setting [8] is 73.2 nM.

“CAACAGGAGCAGAAGGUCCAACUCAUAAAUACGGAAGGAUAUGCGUGACCAACUAAAGAAACAUGAGGAUCACCCAUGUAAGCG”: the “apparent Kd” value came to 10.7 nM under setting [3] and 7.53 nM under setting [4].

Take “GUAUCGGUUGAGAAGGCGGCGGAGACAUAACUUGGUCCCAACAUGAGGAUCACCCAUGUUAAAUCCGAGGAUAUCAACAAAGCC”: the “apparent Kd” value was determined as 6.84 nM under setting [1] and 18.9 nM under setting [2].

Take “AAUGUACAUGAGGAUCACCCAUGUCGUCUACUUAGAGGAUAUGAUUGGUUACCCAGCUGAUCAGAAGGCUACCGUC”: the “apparent Kd” value reads like this: under setting [3], 14.1 nM; under setting [4], 11.9 nM.

“CGAAUAUAGGCUACGUGUCAUUGAGGCGAUACCAGAUUAUGCCAGAUCCCUUGGCAGCGCCAAACAUGAGGAUCACCCAUGUUCA”: the “apparent Kd” value amounted to 22.1 nM under setting [5] and 29.3 nM under setting [6].

For “GAUCGUUGGGAGGAUAUCCGCAAGUCCAGGGAGGGAGAAGGCCCAACAUGAGGAUCACCCAUGUAGAAGCGCAU”, the “apparent Kd” value worked out at 51 nM under setting [1] and 77.6 nM under setting [2].

As to “UAUUGGAUAGGAUAUACAUGAGGAUCACCCAUGUUUUCAUUGGACGAGGACGCUCUUCGUAGAAGGAUCGGCUA”, the “apparent Kd” value came out at 10.8 nM under setting [1] and 10.2 nM under setting [2].

Consider “GCUAUAUCGUAGCUAACAUGAGGAUCACCCAUGUGAAGGAAGAGAAGGUGCAUCUAACAGACCCGCAAGGAUAUCUAGAUAAAG”, for which the “apparent Kd” value is 18.8 nM under setting [3] and 16.1 nM under setting [4].

As for “CGUUGACAUGAGGAUCACCCAUGUUCCCUAGCCACAGGAUAUCGACGCGUGCUCGCUAGACGAGAAGGGUGGUAAA”, the “apparent Kd” value under setting [3] is 30.4 nM and the “apparent Kd” value under setting [4] is 11.7 nM.

Turning to “AAUAUUAACGUCAGGAUAUGCCAUUCCCGUUGGCGGCAGAAGGGACAUGAGGAUCACCCAUGUGAAAACGUCAC”, the “apparent Kd” value came to 16.9 nM under setting [1] and 25.6 nM under setting [2].

As to “GGCGGGAGAAUAGGAUAUUCCGGUAAUCGACAUGAGGAUCACCCAUGUACCGUUCAACCGAUACCGAAGAAGGAUUAUAAGCCU”, the “apparent Kd” value is, setting by setting: under setting [3], 16.6 nM; under setting [4], 13.8 nM.

Turning to “UACCCAUUAGAGAAGGUUGACGCCCUAGUUGUCAAAGGAUAUCUCCUCGAGGCUACACAUGAGGAUCACCCAUGUUCACAGGUC”, the “apparent Kd” value is, setting by setting: under setting [1], 9.35 nM; under setting [2], 8.92 nM.

Take “CGUGAUACUGGUAUACUCUGAAGAUCAAUUCGAGGACCGGUACGGCCGCCACUCGUUAGUAGACAUGAGGAUCACCCAUGUUAGU”: the “apparent Kd” value runs as follows: (designed as: OFF switch for tryptophan, no ligand) 20 nM; (ligand present: tryptophan, designed as: OFF switch for tryptophan) 22.5 nM.

As to “GUCCUCGACACGGCCGCCACUGGCUCGCCUGUUGGCGCCGACCCACAUGAGGAUCACCCAUGUUCCAGGACCGGGUGUCACAGCA”, the “apparent Kd” value reads like this: under setting [9], 224 nM; under setting [10], 157 nM.

Consider “UCAAGGUCAGGAUAUUUAUACAGUCGAUUACGAGGAUGUCGAAAGAAGGGACAUGAGGAUCACCCAUGUGGUAC”, for which the “apparent Kd” value by setting is: under setting [1], 43 nM; under setting [2], 57.7 nM.

Regarding “CCCUCGUUAUAGAAGGUCACAUUAAAUAAACAUGAAGGAUAUAUACCCAUUACACAUGAGGAUCACCCAUGUUAGGGCUGGCAU”, the “apparent Kd” value under setting [1] amounted to 14.2 nM and the “apparent Kd” value under setting [2] is 13.6 nM.

Turning to “AUUUCAAACAUGAGGAUCACCCAUGUCAAGUUUGAGCAACUAAGAAGGUCAGAUCCAUAAGCACUGAAGGAUAUUAAGAGGUAC”, the “apparent Kd” value by setting is: under setting [1], 31.8 nM; under setting [2], 22 nM.

With “GUGUUACAUGAGGAUCACCCAUGUGUCUGAUGUCAAGGAUAUGACUCUUCCUUCACAAAGUCAGAAGGUGAUAUCA”, the “apparent Kd” value amounted to 66.2 nM under setting [3] and 12.8 nM under setting [4].
